Measurements collected from several papers.
Lines come from different studies, so protocols differ.
gag-pol integrase: Gag-Pol polyprotein, integrase (gag-pol, Human immunodeficiency virus 1, UniProt P12497)
MET: Hepatocyte growth factor receptor (MET, Homo sapiens, UniProt P08581)
P2RX7: P2X purinoceptor 7 (P2RX7, Homo sapiens, UniProt Q99572)
IDE: Insulin-degrading enzyme (IDE, Homo sapiens, UniProt P14735)

CCOc1ccc2c(-c3cc(C)nc(Nc4cc(OC)cc(C(F)(F)F)c4)n3)cnn2n1
IC50 (Homeodomain-interacting protein kinase 1 (HIPK1, Homo sapiens, UniProt Q86Z02); enzyme activity; inhibitor): > 10 µM

O=C(O)C(CCC(c1ccccc1)(c1ccccc1)c1ccccc1)NCc1ccccc1 (racemic)
IC50 (Kinesin-like protein KIF11 (KIF11, Homo sapiens, UniProt P52732); ATPase activity; inhibitor): > 49.2 µM

CC(C)(C)OC(=O)N1CCC(C(=O)N[C@@H](Cc2ccc3ccccc3c2)C(=O)O)(c2ccccc2)CC1
IC50 (gag-pol integrase; enzyme activity; inhibitor; TR-FRET): 90.3 µM

CN1CCN(c2ccc(Nc3ncc4cc(C#N)c(=O)n(C5CCCC5)c4n3)cc2)CC1
IC50 (Serine/threonine-protein kinase 4 (STK4, Homo sapiens, UniProt Q13043); enzyme activity; inhibitor): 7.07 µM

CNC(=O)c1cc2c(Oc3ccc(NC(=O)C4(C(=O)Nc5ccc(F)cc5)CC4)cc3)ccnc2cc1OC
IC50 (Hepatocyte growth factor receptor (MET, Homo sapiens, UniProt P08581, Y1230D); enzyme activity; inhibitor; radiometric): 0.009 µM

Cc1cc(Oc2ccc(NC(=O)c3sc(-c4ccncc4)nc3C)cc2F)c2nncn2n1
IC50 (MET; enzyme activity; inhibitor; mobility shift): 0.65 µM

CC[C@H](C)[C@H](NC(C)=O)C(=O)N[C@@H](CCC(=O)O)C(=O)N[C@H](C(=O)N[C@H](C=O)CC(=O)O)[C@@H](C)O
IC50 (Caspase-1 (CASP1, Homo sapiens, UniProt P29466); enzyme activity; inhibitor): 0.0173 µM

CCCN(CCC)S(=O)(=O)c1ccc(-c2n[nH]c(=S)o2)cc1
IC50 (P2RX7; calcium signal; antagonist): 6.11 µM

Cc1cc(Oc2ccc(NC(=O)c3sc(-c4ccc(F)cc4)nc3C)cc2)c2nncn2n1
IC50 (MET; enzyme activity; inhibitor; mobility shift): 0.79 µM

O=C(Nc1ccn(Cc2ccc(O)cc2C(F)(F)F)n1)c1c(F)cccc1F
IC50 (P2RX7; ion current): > 10 µM

Cc1nc2ccc(Br)cc2c(-c2ccc(Cl)cc2)c1C(OC(C)(C)C)C(=O)O (stereo not drawn)
IC50 (gag-pol integrase; enzyme activity; inhibitor; TR-FRET): 0.12 µM

CCn1ncc2c1-c1cnc(N)c(c1)O[C@H](C)c1cc(F)ccc1-c1nn(C)nc1C2
IC50 (Macrophage colony-stimulating factor 1 receptor (CSF1R, Homo sapiens, UniProt P07333); enzyme activity; inhibitor; radiometric): 0.489 µM

FC(F)(F)c1cccc(-c2nnc(S)o2)c1
IC50 (P2RX7; calcium signal; antagonist): 1.5 µM

CC(C)(C)n1nc(-c2ccc3nc(OC4CC4)ccc3c2)c(C(N)=O)c1N
IC50 (Tyrosine-protein kinase JAK3 (JAK3, Homo sapiens, UniProt P52333); cell-free assay): > 10 µM

COC(=O)[C@H](Cc1c[nH]cn1)NC(=O)CN(CC(=O)O)Cc1ccc(C)cc1
IC50 (IDE; enzyme activity; inhibitor; fluorescence): 1.7 µM

CCCC[C@H](NC(=O)C1CN(C)C1)c1ncc(-c2cc3ccccc3nc2OC)[nH]1
IC50 (Histone deacetylase 3 (HDAC3, Homo sapiens, UniProt O15379); enzyme activity; inhibitor): 0.016 µM

COC(=O)[C@H](Cc1c[nH]cn1)NC(=O)CN(CC(=O)O)Cc1ccc(C(C)(C)C)cc1
IC50 (IDE; enzyme activity; inhibitor; fluorescence): 2.9 µM

CCOCc1nc(O)c(-c2nnc(Cc3ccc(Cl)cn3)o2)c(O)c1-c1c(OC)cccc1OC
IC50 (Alpha-1B adrenergic receptor (ADRA1B, Homo sapiens, UniProt P35368); ligand displacement; radioligand): > 30 µM

COC(=O)[C@H](Cc1c[nH]cn1)NC(=O)CN(Cc1ccccc1)c1c(O)c(=O)c1=O
IC50 (IDE; enzyme activity; inhibitor; fluorescence): 12.5 µM

CC(C)(C)OC(=O)N1CCC(C(=O)N[C@@H](Cc2ccccc2)C(=O)O)(c2ccc(-c3ccccc3)cc2)CC1
IC50 (gag-pol integrase; enzyme activity; inhibitor; TR-FRET): 64.4 µM

CCCc1ccc(S(=O)(=O)Oc2ccccc2NC(=O)c2ccc3ncccc3c2)cc1
IC50 (P2RX7; calcium signal; antagonist): 2.17 µM

Cc1[nH]c(/C=C2\C(=O)Nc3ccc(S(=O)(=O)N(C)c4cccc(Cl)c4)cc32)c(C)c1C(=O)N1CCN(C)CC1
IC50 (Hepatocyte growth factor receptor, non-phosphorylated (MET, Homo sapiens, UniProt P08581); enzyme activity; inhibitor; TR-FRET): 0.005 µM

O=C(Nc1ccccc1OS(=O)(=O)c1ccc([N+](=O)[O-])cc1)c1ccc2ncccc2c1
IC50 (P2RX7; calcium signal; antagonist): 1.81 µM

Cc1cnc(-c2ccc(-c3ccc(NC(=O)Nc4c(F)cc(F)cc4F)cc3F)c3c2C(=O)NC3)[nH]1
IC50 (TRAF2 and NCK-interacting protein kinase (TNIK, Homo sapiens, UniProt Q9UKE5); enzyme activity; inhibitor): 0.0041 µM

O=C(O)CN(CCCc1ccccc1)CC(=O)N[C@H](CO)Cc1c[nH]cn1
IC50 (IDE; enzyme activity; inhibitor; fluorescence): 1.6 µM

CC1(COc2ccc(CC3SC(=O)NC3=O)cc2)CCCCC1 (stereo not drawn)
IC50 (Peroxisome proliferator-activated receptor alpha (PPARA, Homo sapiens, UniProt Q07869); ligand displacement; TR-FRET): 377 µM

CC(C)n1nc(-c2ccc3c(c2)sc2ccccc23)c2c(N)ncnc21
IC50 (Calmodulin-domain protein kinase 1, putative (Cryptosporidium parvum, UniProt A3FQ16); enzyme activity; inhibitor): > 3 µM

Nc1ncnc2c1c(COc1cccc(Cl)c1)nn2C1CCOCC1
IC50 (TGF-beta receptor type-1 (TGFBR1, Homo sapiens, UniProt P36897); cell-free assay; TR-FRET): 0.82 µM

COC(=O)[C@H](Cc1c[nH]cn1)NC(=O)CN(CC(=O)O)Cc1ccncc1
IC50 (IDE; enzyme activity; inhibitor; fluorescence): 6.3 µM

CC1(C)CC(=O)C=C(NC(=O)Nc2ccc(O)cc2)C1
IC50 (crk3 (Leishmania mexicana, UniProt O15851); enzyme activity; inhibitor; radiometric): 3.3 µM

CC(C)OC(=O)[C@H](Cc1c[nH]cn1)NC(=O)CN(CC(=O)O)Cc1ccccc1
IC50 (IDE; enzyme activity; inhibitor; fluorescence): 0.3 µM

C[C@H]1C[C@@H](N2C(=N)N[C@](C)(c3cccc(Nc4ccc(C5CC5)nc4)c3Cl)CC2=O)CCO1
IC50 (Sodium channel protein type 10 subunit alpha (SCN10A, Homo sapiens, UniProt Q9Y5Y9); ion current; inhibitor; patch clamp): 8 µM

COC(=O)[C@H](Cc1c[nH]cn1)NC(=O)CN(CC(=O)NO)Cc1ccccc1
IC50 (IDE; enzyme activity; inhibitor; fluorescence): 3.2 µM

O=C(O)CC1=C/C(=C\c2cccc(-c3ccc(F)cc3)n2)c2ccc(F)cc21
IC50 (Prostaglandin G/H synthase 2 (Ptgs2, Mus musculus, UniProt Q05769); enzyme activity; inhibitor): 0.67 µM

COC(=O)[C@H](Cc1c[nH]cn1)NC(=O)CN(CCc1c[nH]c2ccccc12)CC(=O)O
IC50 (IDE; enzyme activity; inhibitor; fluorescence): 1.2 µM

CC(C)C[C@H](CC(=O)NO)C(=O)N[C@@H](Cc1ccccc1)C(=O)NCCN1CCOCC1
IC50 (Interstitial collagenase (MMP1, Homo sapiens, UniProt P03956); enzyme activity; inhibitor; absorbance): 0.003 µM
